Measurements from ChEMBL document CHEMBL1124852, “Synthesis of 3-arylecgonine analogues as inhibitors of cocaine binding and dopamine uptake” (J Med Chem, 1990).

Assays:
[1] = molecular target: Sodium-dependent dopamine transporter (Bos taurus, UniProt P27922); assay: Competitive inhibition against [3H]cocaine binding to cocaine receptor in bovine striatal tissue; assay type: tissue-based, Striatum
Outline: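 Bovine striatum (caudate, putamen, globus pallidus, nucleus accumbens) homogenised in ice-cold 10 mM Na2HPO4 with 0.32 M sucrose, pH 7.4. Pelleted twice at 17000g for 20 min and resuspended to about 3.0 mg/mL protein (Lowry). [3H]cocaine (29.7 Ci/mmol) binding measured by filtration. Triplicates; mean of three experiments; IC50 by log-logit transformation.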

Bos taurus = species on record: Bos taurus; assay: Competitive inhibition against [3H]dopamine uptake in bovine striatal tissue; assay type: functional, Striatum
Outline: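 Striatal P2 synaptosomes prepared in ice-cold 0.3 M sucrose with […], pH 7.4 (3000g for 10 min, then supernatant at 17000g for 20 min). [3H]dopamine (30 Ci/mmol) uptake read by filtration at 37 °C; nonspecific uptake measured at 4 °C. Run in triplicate; mean of three experiments; IC50 from log-logit transformation.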

Sodium-dependent dopamine transporter, sequence (P27922 whole entry): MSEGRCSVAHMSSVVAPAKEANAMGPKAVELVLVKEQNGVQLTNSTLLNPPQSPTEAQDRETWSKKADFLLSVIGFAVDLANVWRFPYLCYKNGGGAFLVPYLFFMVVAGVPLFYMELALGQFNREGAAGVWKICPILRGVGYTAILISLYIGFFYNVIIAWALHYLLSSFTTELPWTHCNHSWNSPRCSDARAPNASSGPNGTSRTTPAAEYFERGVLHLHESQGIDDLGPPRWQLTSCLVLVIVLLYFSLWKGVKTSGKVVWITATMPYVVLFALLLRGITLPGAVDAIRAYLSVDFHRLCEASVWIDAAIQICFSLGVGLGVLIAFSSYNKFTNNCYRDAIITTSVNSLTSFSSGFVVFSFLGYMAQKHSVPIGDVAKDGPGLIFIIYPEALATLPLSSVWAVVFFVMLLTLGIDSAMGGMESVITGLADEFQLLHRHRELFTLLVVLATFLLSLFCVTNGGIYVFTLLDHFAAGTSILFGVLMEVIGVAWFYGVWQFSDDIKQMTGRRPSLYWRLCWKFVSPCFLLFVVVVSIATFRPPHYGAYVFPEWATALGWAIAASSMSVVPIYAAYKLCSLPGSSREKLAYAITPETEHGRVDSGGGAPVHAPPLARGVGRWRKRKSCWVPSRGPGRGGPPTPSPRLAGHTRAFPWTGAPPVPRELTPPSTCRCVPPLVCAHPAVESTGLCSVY

SMILES: COC(=O)C1C(c2ccc([N+](=O)[O-])cc2[N+](=O)[O-])CC2CCC1N2C (racemic)
- IC50 [1]: 11000 nM
- IC50 (Bos taurus; Bos taurus, Striatum): 30000 nM

SMILES: COC(=O)[C@@H]1C2CC[C@H](C[C@@H]1c1ccccc1)N2C (mixture of isomers; form 1)
- IC50 [1]: 22 nM
- IC50 (Bos taurus): 133 nM

SMILES: COC(=O)C1C(c2ccc(N)cc2)CC2CCC1N2C (stereo not drawn)
- IC50 [1]: 192 nM
- IC50 (Bos taurus; Bos taurus, Striatum): 557 nM

SMILES: COC(=O)[C@@H]1C2CC[C@H](C[C@@H]1c1ccccc1)N2C (mixture of isomers; form 2)
- IC50 [1]: 1200 nM
- IC50 (Bos taurus): 2100 nM
